Assay results reported in ChEMBL document CHEMBL1641525, “Antiproliferative and apoptotic sesquiterpene lactones from Carpesium faberi” (Bioorg Med Chem Lett, 2011).
≈ marks a conversion by molar mass, not a printed value. Calls of active or inactive are those of the source. The calls are words filed in the database; no cut-off is given here.

How the values were obtained:
MCF7 [1] = assay: Antiproliferative activity against human MCF7 cells after 48 hrs by MTT assay; type: functional, cell-based; settings: MCF7, 48 h
Summary of the method: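 MCF-7 (ATCC) grown in DMEM + 10% heat-inactivated FBS, penicillin/streptomycin, 37 °C, 5% CO2. Exponential cells seeded 4.0×10^3/well; after 24 h treated with a range of concentrations for 48 h in the dark. Medium refreshed, then MTT (1 mg/mL) for 4 h; formazan dissolved in DMSO, OD 570 nm. 0.5% DMSO negative control. IC50 from log concentration–viability curves.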

MCF7 [2] = assay: Cell cycle arrest in human MCF7 cells assessed as accumulation at sub-G1 phase at IC50 concentration after 24 hrs using propidium iodide staining by flow cytometry; type: functional
MCF7 [3] = assay: Cell cycle arrest in human MCF7 cells assessed as accumulation at G2/M phase at IC50 concentration after 24 hrs using propidium iodide staining by flow cytometry; type: functional, cell-based

Compound	IC50 (MCF7 [1])	Activity (MCF7 [2])	Activity (MCF7 [3])
C[C@@H]1C[C@@H]2OC(=O)[C@@H](C)[C@H]2C[C@]2(C)[C@@H](O[C@@H]3O[C@H](CO)[C@@H](O)[C@H](O)[C@H]3O)CC[C@@H]12	> 50 µg/mL		
C=C1C(=O)O[C@@H]2C[C@](C)(O)C3=CC[C@](C)(O)[C@@H]3C[C@H]12	38.8 µg/mL (≈ 147 µM)		
C=C1C(=O)O[C@@H]2C[C@]3(C)[C@@H](CC[C@H](C)OC(C)=O)[C@@H]3C[C@H]12	9.4 µg/mL (≈ 32.2 µM)	> 5%	Active
C=C1C(=O)O[C@H]2C[C@](C)(O)C3=CC[C@](C)(O)[C@@H]3C[C@H]12	31.9 µg/mL (≈ 121 µM)		
C=C1C(=O)O[C@@H]2C[C@](C)(O)C3=CC[C@@](C)(O)[C@@H]3C[C@H]12	26.5 µg/mL (≈ 100 µM)		
C=C1C[C@H](O)C[C@]2(C)C[C@H]3OC(=O)[C@@H](C)[C@H]3C[C@@]12O	> 50 µg/mL		
C/C(=C\CO)CC[C@@H]1[C@@]2(C)CCCC(C)(C)[C@@H]2CC[C@@]1(C)O	18.6 µg/mL (≈ 60.3 µM)		
C=C1C(=O)O[C@@H]2C[C@@H](C)[C@@H]3CCC(=O)[C@@]3(C)C[C@H]12	3.9 µg/mL (≈ 15.7 µM)		
C=C1C(=O)O[C@H]2C=C(C)[C@@H]3CC[C@](C)(O)[C@@H]3C[C@H]12 [4-EPI-ISOINUVISCOLIDE]	16.3 µg/mL (≈ 65.6 µM)		
C[C@@H]1C(=O)O[C@@H]2C[C@@]3(C)O[C@@H]3C[C@H](O)[C@@]3(C)O[C@@H]3C[C@H]12 [CARABROLACTONE A]	> 50 µg/mL		
C=C1C(=O)O[C@H]2C[C@@H](C)[C@@H]3CC[C@H](O)[C@@]3(C)[C@@H](O)[C@H]12 [CARABROLACTONE B]	10.7 µg/mL (≈ 40.2 µM)		
COc1cccc2c1C(=O)c1c(O)c3c(c(O)c1C2=O)C[C@@](O)(C(C)=O)C[C@@H]3O[C@H]1C[C@H](N)[C@H](O)[C@H](C)O1 [DAUNORUBICIN]	0.5 µg/mL (≈ 0.948 µM)		
O=c1[nH]cc(F)c(=O)[nH]1 [FLUOROURACIL]	14.1 µg/mL (≈ 108 µM)		
C=C1C(=O)O[C@H]2C[C@@](C)(O)C3=CC[C@](C)(O)[C@@H]3C[C@H]12 [GUAIANOLIDE]	31.7 µg/mL (≈ 120 µM)	> 5%	Active
C=C1C(=O)O[C@@H]2C[C@@]3(C)C[C@@H](O)CC(=C)[C@@H]3C[C@H]12 [IVALIN]	12.5 µg/mL (≈ 50.3 µM)		
C=C1C(=O)O[C@H]2C[C@@H](C)[C@@H]3CC[C@H](O)[C@@]3(C)C[C@H]12 [PSEUDOGUAIANOLIDE]	9.8 µg/mL (≈ 39.1 µM)		Active
C=C1C(=O)O[C@@H]2C[C@@]3(C)CCCC(=C)[C@]3(O)C[C@H]12 [TELEKIN]	3 µg/mL (≈ 12.1 µM)		Active
C=C1C(=O)O[C@@H]2C[C@H](C)C(CCC(C)=O)=CC[C@H]12 [TOMENTOSIN]	> 50 µg/mL		
C/C(=C\CO)CCC[C@H](C)CCC[C@H](C)CCCC(C)C [TRANS-PHYTOL]	> 50 µg/mL		
